The source made the active and inactive calls. The rule behind the calls is not given here.
Key:
Escherichia coli = assay: Inhibition of Escherichia coli T4 DNA polymerase at 200 uM
Method in brief: (§1)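 Compound dissolved in DMSO and sonicated 30 s, then held with each polymerase (final 0.05 U) in 50 mM Tris-HCl pH 7.5, 1 mM DTT, 50% glycerol, 0.1 mM EDTA at 0 °C for 10 min. Reaction with poly(dA)/oligo(dT)12-18 and dTTP ran 60 min at 37 °C (Taq at 74 °C). Activity relative to no-compound control; means ± SEM, four independent experiments.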

[1] = molecular target: T1, DNA polymerase lambda (Homo sapiens) (UniProt Q9UGP5); assay: Inhibition of human DNA polymerase lambda at 200 uM; method in brief: as §1
T1 sequence (whole entry): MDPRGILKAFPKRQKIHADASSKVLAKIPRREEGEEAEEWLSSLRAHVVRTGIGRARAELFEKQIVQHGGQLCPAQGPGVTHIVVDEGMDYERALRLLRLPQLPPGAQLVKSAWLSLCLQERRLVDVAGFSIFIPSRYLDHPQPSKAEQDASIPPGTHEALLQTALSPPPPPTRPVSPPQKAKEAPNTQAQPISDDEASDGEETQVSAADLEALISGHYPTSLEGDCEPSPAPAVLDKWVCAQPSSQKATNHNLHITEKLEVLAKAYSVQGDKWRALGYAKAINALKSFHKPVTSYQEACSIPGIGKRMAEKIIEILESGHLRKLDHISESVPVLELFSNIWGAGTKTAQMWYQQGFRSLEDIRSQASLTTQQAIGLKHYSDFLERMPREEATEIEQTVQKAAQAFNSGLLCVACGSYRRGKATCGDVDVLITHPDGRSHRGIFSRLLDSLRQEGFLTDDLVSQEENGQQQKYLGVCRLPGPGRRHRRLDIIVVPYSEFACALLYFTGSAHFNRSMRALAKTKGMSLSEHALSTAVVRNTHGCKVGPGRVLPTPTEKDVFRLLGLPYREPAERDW

Homo sapiens = species: Homo sapiens; assay: Inhibition of human topoisomerase type 1 at 200 uM
Method in brief: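 Each enzyme (0.05 U) was incubated with 200 μM compound. Activity was expressed as a percentage of the activity without compound (100%). Means ± SEM of four independent experiments.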

[2] = molecular target: T2, DNA polymerase iota (Homo sapiens) (UniProt Q9UNA4); assay: Inhibition of human DNA polymerase iota at 200 uM; method in brief: as §1
T2 sequence (whole entry): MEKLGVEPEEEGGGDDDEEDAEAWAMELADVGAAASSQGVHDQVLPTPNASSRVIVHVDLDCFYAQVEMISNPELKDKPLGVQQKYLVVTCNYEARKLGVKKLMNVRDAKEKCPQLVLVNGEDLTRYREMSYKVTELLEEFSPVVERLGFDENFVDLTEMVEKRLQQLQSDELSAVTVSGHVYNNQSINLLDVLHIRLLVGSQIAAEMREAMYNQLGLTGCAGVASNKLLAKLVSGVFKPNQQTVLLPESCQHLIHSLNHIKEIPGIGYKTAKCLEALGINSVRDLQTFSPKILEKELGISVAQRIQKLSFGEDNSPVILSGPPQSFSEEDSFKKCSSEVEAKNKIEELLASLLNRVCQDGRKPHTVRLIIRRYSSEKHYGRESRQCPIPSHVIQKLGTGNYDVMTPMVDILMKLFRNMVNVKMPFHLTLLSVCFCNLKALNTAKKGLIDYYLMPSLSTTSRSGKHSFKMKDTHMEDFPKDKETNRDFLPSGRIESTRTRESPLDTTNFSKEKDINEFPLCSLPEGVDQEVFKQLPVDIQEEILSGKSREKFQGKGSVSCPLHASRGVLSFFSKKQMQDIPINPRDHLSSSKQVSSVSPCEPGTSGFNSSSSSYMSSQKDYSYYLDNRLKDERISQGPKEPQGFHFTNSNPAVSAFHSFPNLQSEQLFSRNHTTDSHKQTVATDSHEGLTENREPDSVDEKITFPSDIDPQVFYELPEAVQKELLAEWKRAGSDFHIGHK

Activity (Escherichia coli): inactive
Activity [1]: Active
Activity (Homo sapiens): inactive
Activity [2]: inactive
Structure (SMILES): C/C(=C\CC[C@H](C)C(=O)O)[C@H]1CC[C@H](C(=O)O)CC1
